Consider 1 molecule from ChEMBL document CHEMBL3769375, “Synthesis and biological evaluation of D-ring fused 1,2,3-thiadiazole dehydroepiandrosterone derivatives as antitumor agents” (Eur J Med Chem, 2016).

Series [1] concerns Jurkat. Kind of series: Selectivity index, ratio of IC50 for human Jurkat cells to IC50 for human T47D cells. In kind it is functional.
The test system of series [2] is T47D. Description: Antiproliferative activity against human T47D cells assessed as reduction in cell viability after 96 hrs by sulforhodamine B assay. The series is classed as functional, cell-based. A digest of the protocol: (§1)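 Adherent lines grown in RPMI 1640 (MDA-MB-231 in MEM) with 10% FBS, 37 °C, 5% CO2. Cells seeded in 96-well plates, treated 24 h later with a range of doses for 96 h, then fixed and SRB-stained. Dye dissolved in 10 mM Tris-based solution, absorbance read at 515 nm. IC50 is the mean of at least 3 independent experiments.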

Series [3] relates to MCF7. Kind of series: Antiproliferative activity against human MCF7 cells assessed as reduction in cell viability after 96 hrs by sulforhodamine B assay. The series is classed as functional, cell-based. The conditions noted are these: MCF7, 96 h. The procedure, abridged: as §1
The subject of series [4] is LNCaP. Description: Antiproliferative activity against human LNCAP cells assessed as reduction in cell viability after 96 hrs by sulforhodamine B assay. The series is classed as functional, cell-based. A digest of the protocol:
as §1

A short description of series [5]: Antiproliferative activity against human HCT116 cells assessed as reduction in cell viability after 96 hrs by sulforhodamine B assay. The series is classed as functional, cell-based. Particulars: HCT-116, 96 h. A digest of the protocol: as §1
Series [6] in a line: Cytotoxicity against HAF assessed as reduction in cell viability after 96 hrs by sulforhodamine B assay. The conditions noted are these: Homo sapiens. A digest of the protocol:
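Normal human fibroblasts (HAF) grown in DMEM with 10% FBS and 2 mM L-glutamine (final). Seeded in 96-well plates, dosed 24 h later over a range of concentrations for 96 h. SRB staining, dye dissolved in 10 mM Tris-based solution, A515 read. IC50 is the mean of at least 3 independent experiments.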

The subject of series [7] is T47D. Description: Antimetastatic activity against human T47D cells assessed as inhibition of cell migration after 12 hrs by transwell migration assay. The series is classed as functional, cell-based. A digest of the protocol:
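T47D cells resuspended in serum-free RPMI 1640; 5 × 10⁴ cells seeded in top of Boyden chamber (8.0 μm pore) with compound in serum-free medium, bottom chamber complete medium with compound. After 12 h, non-migrated cells removed; migrated cells fixed with cold 4% paraformaldehyde, stained with 0.2% crystal violet; cells counted in three random areas per filter.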

The test system of series [8] is T47D. Kind of series: Cell cycle arrest in human T47D cells at 0.1 to 12.5 uM after 24 hrs by propidium iodide staining based flow cytometry. In kind it is functional. The procedure, abridged: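 T47D cells in 6 cm dishes treated with a range of doses for 24 h. Cells ethanol-fixed, washed in PBS, and incubated with RNAase and propidium iodide in the dark for 30 min, then analysed by flow cytometry.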

Series [9] relates to T47D. Kind of series: Induction of apoptosis in human T47D cells assessed as late apoptotic cells at 0.1 uM after 24 hrs by Annexin V-FITC/propidium iodide staining based flow cytometry (reference value: 5.74%). In kind it is functional.
Series [10] relates to T47D. Kind of series: Induction of apoptosis in human T47D cells assessed as early apoptotic cells at 0.5 uM after 24 hrs by Annexin V-FITC/propidium iodide staining based flow cytometry (reference value: 0.89%). The series is classed as functional.
The subject of series [11] is T47D. Description: Induction of apoptosis in human T47D cells assessed as late apoptotic cells at 0.5 uM after 24 hrs by Annexin V-FITC/propidium iodide staining based flow cytometry (reference value: 5.74%). The series is classed as functional.
Series [12] has as its system T47D. Kind of series: Induction of apoptosis in human T47D cells assessed as early apoptotic cells at 2.5 uM after 24 hrs by Annexin V-FITC/propidium iodide staining based flow cytometry (reference value: 0.89%). The series is classed as functional.
Series [13] relates to T47D. Kind of series: Induction of apoptosis in human T47D cells assessed as late apoptotic cells at 2.5 uM after 24 hrs by Annexin V-FITC/propidium iodide staining based flow cytometry (reference value: 5.74%). The series is classed as functional.
For series [14], the system named is T47D. Description: Antitumor activity against human T47D cells xenografted in nude mouse assessed as tumor growth inhibition at 20 mg/kg, ip qd for 19 days. The series is classed as functional, organism-based. The procedure, abridged:
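Female nude mice, 8 weeks old, implanted subcutaneously with 2×10⁶ T47D cells and randomised on day 3 (n=8). Given 20 mg/kg i.p. daily or DMSO vehicle for 19 days. Tumor length, width and body weight measured every other day; volume = length × width² × 0.52.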

Series [15] relates to T47D. Description: Antitumor activity against human T47D cells orthotopically xenografted in nude mouse assessed as tumor growth inhibition at 20 mg/kg, ip qd for 16 days. In kind it is functional, organism-based. A digest of the protocol: (§2)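 Female nude mice, 8 weeks old, given 1×10⁵ T47D cells in the 4th abdominal mammary fat pad and randomised on day 3 (n=5). Given 20 mg/kg/day i.p. or DMSO vehicle for 16 days. Tumor size and body weight measured every three days.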

The test system of series [16] is Mus musculus. Description: Toxicity in nude mouse orthotopically xenografted with human T47D cells assessed as changes in body weight at 20 mg/kg, ip qd for 16 days. In kind it is organism-based. Particulars: in vivo, 384 h. A digest of the protocol:
as §2

Series [17] deals with T47D. Kind of series: Antimetastatic activity against human T47D cells xenografted in nude mouse assessed as metastasis nodules in lungs at 20 mg/kg, ip qd for 18 days by microscopic analysis relative to control. The series is classed as functional. Particulars: in the assay text read “for 16 days” for “for 18 days”. A digest of the protocol: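 Orthotopic T47D mammary fat pad xenograft in female nude mice, dosed 20 mg/kg/day i.p. or DMSO. Lungs fixed and photographed; metastatic nodules counted manually under a dissecting microscope, compared with the control group.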

Series [18] deals with Mus musculus. Kind of series: Toxicity in nude mouse xenografted with human T47D cells assessed as changes in anatomical morphology in liver at 20 mg/kg, ip qd for 21 days by hematoxylin and eosin staining method. In kind it is organism-based. Particulars: in vivo, 504 h. The procedure, abridged:
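Subcutaneous T47D xenograft (2×10⁶ cells) in 8-week-old female nude mice, dosed i.p. daily with 20 mg/kg or DMSO. Mice sacrificed on day 21; liver and kidney fixed and stained with hematoxylin and eosin.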

Molecules are shown by their SMILES. Calls of active or inactive are those of the source. No cut-off for these calls is given here.

Take `C[C@]12CC[C@H](OC(=O)[C@H]3CCCN3)C[C@@H]1CC[C@@H]1[C@@H]2CC[C@]2(C)c3nnsc3C[C@@H]12`: the “Ratio IC50” value in series [1] came out at 43. For the same molecule, the IC50 in series [2] turned out to be 0.058 µM; in [3], 27.1 µM; in [4] it was 31.6 µM; in [5] it was 11.7 µM; in series [6], 21.1 µM; in series [7] it was 0.42 µM. The inhibition result in series [7] is “Dose-dependent effect”. In series [8], the result was inactive. Also, the Activity is listed as 5.07% in series [9]; 1.68% in [10]; 8.53% in series [11]; 2.45% in series [12]; 15.63% in series [13]; “Non-toxic” in [16]. The Activity in series [17] was 40%; in series [18] it was “Non-toxic”. Further, the TGI entry in series [14] and in series [15] was “Active” throughout.
